# SENP8 block-1 = SENP8 (human) protease inhibition; recombinant SENP8, Nedd8 substrate fluorescence; inhibition, % at 20 µM; 360,000 tested, 0.64% active; AID 602440; in the data active = inhibition mostly above about 40%, no sharp cut-off; inactive = mostly below about 27%
# SENP6 inh = inhibitors of human SENP6 protease; Q9GZR1; Recombinant SENP6 catalytic domain, aminoluciferin luminescence; inhibition, % at 10 µM; 330,000 tested, 1.8% active;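 active = inhibition above about 50% at the single tested dose, limit read from the data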;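 note: plate controls were DMSO wells with enzyme for no effect and DMSO wells lacking enzyme for full effect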
# UCH37 inh = blocks the human deubiquitinase UCH37; purified proteasome/UCH37, Ub-AMC cleavage fluorescence; inhibition, % (no concentration beside the values); 330,000 tested, 0.33% active;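 active = mean inhibition over replicate wells above about 20%, limit read from the data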;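 note: 0% = compound-free wells with enzyme and 100% = wells lacking proteasome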
# Target sequence (Q9Y5K5 whole entry, looked up): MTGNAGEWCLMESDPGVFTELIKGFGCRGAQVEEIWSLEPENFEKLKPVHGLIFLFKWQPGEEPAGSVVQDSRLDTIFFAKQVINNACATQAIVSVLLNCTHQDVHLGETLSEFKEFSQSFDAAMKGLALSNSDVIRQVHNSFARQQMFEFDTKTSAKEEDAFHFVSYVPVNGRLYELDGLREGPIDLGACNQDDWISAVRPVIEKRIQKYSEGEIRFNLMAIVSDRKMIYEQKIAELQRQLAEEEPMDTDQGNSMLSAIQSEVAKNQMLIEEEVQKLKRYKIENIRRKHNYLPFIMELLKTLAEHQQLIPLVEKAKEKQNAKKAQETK
#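 system = Proteasome-associated human UCH37 deubiquitinase | amount = 0.15 nM proteasome as dispensed | medium = pH 7.4 Tris-HCl (50 mM) with ovalbumin, ATP-MgCl2, DTT | incubation = 30 min preincubation with enzyme, 25 min cleavage at room temperature | detection = AMC fluorescence 355/460 nm | read-out basis = percent inhibition | controls = no-proteasome and no-compound wells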
# SENP8 block-2 = blocks the human protease SENP8; AID 2540; purified SENP8, Z-RLRGG-aminoluciferin cleavage, luminescence; 330,000 tested, 1.2% active; inhibition, % at 10 µM; Q96LD8; in the data active = inhibition above about 50%
# SENP7 block = inhibitors of human SENP7 protease; inhibition, % at 5 µM; 330,000 tested, 1.5% active; Q9BQF6; recombinant SENP7, Z-RLRGG-aminoluciferin luminescence, 40 min; AID 434973;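 active = inhibition above about 50% at the single test dose, limit read from the data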;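 note: plate controls were DMSO with enzyme for no effect and no enzyme buffer wells for full effect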
# SENP1 FRET inh = inhibitors of human SENP1 SUMO protease catalytic domain; Q9P0U3; recombinant SENP1 catalytic domain, CyPet-SUMO1-YPet FRET cleavage; inhibition, % at 10 µM; 360,000 tested, 0.21% active;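 active = inhibition at least 30% at 10 µM, raw YFP signal under a set limit, fluorescence ratio 0.5 to 1.5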;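 note: 0% = enzyme with DMSO and 100% = no enzyme wells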
# Target sequence (Q9P0U3 419-644 limits assumed): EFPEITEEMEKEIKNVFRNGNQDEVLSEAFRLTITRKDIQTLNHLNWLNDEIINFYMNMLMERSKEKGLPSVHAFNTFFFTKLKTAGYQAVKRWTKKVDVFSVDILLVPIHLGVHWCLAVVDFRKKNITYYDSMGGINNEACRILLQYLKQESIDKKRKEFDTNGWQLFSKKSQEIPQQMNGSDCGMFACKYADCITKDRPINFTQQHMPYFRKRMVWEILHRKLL
#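 Compound: 10 µM single point, 0.5% DMSO; Test system: hSENP1 catalytic domain, recombinant; Timing: 50 min reaction at room temperature; Technique: FRET, CFP and YFP emission; Control set: no-enzyme wells low, DMSO-plus-enzyme wells high control.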
# SENP8 confirm = human SENP8 inhibition, confirmed | shares compounds with SENP7 block | inhibition, % at 12.5 µM | 6,200 tested, 40% active | AID 488912 | Recombinant SENP8, Z-RLRGG-aminoluciferin luminescence, 60 min;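 active = mean inhibition across replicates above about 50%, limit read from the data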
# SENP6 conf = confirmation of human SENP6 protease inhibitors | shares compounds with SENP7 block | recombinant SENP6, Z-RLRGG-aminoluciferin luminescence | inhibition, % at 12.5 µM | 6,200 tested, 58% active
# SENP7 conf = human SENP7 inhibition, confirmed | recombinant SENP7, Z-RLRGG-aminoluciferin luminescence, 40 min | shares compounds with SENP7 block | 6,200 tested, 69% active | inhibition, % at 12.5 µM
# Casp3 SENP sel = inhibits human caspase-3 in SENP selectivity test | shares compounds with SENP7 block | purified caspase-3, Z-DEVD-aminoluciferin luminescence, 60 min | inhibition, % at 12.5 µM | 6,200 tested, 60% active | AID 488918;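 active = mean inhibition above about 50%, limit read from the data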;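 note: plate controls were enzyme with DMSO for no effect and wells without caspase-3 for full effect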
# Luc interf = counter-screen for SENP inhibitors: luminescence interference | shares compounds with SENP7 block | Pre-incubated SENP8/Z-RLRGG-aminoluciferin, luciferase luminescence interference | inhibition, % at 12.5 µM | 6,200 tested, 39% active | AID 488919;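 active = mean inhibition above about 50% when retested at one dose, limit read from the data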;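 note: plate controls were DMSO wells with completed reaction for no effect and substrate without enzyme for full effect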
# * marks the source's active call; other numbers are inactive results; i = inactive; . = not tested or not shown. Most compounds without a hit are left out; they make up all but 2.6% or so of the library.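 Rule for the calls, unless noted: active = mean inhibition above about 50% in the one-dose retest (limit read from the data); inactive = the rest.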
SMILES,SENP8 block-1,SENP6 inh,UCH37 inh,SENP8 block-2,SENP7 block,SENP1 FRET inh,SENP8 confirm,SENP6 conf,SENP7 conf,Casp3 SENP sel,Luc interf
COc1ccc(OCC(=O)NN=C(C)CC(=O)Nc2cccc([N+](=O)[O-])c2)cc1,.,.,1,.,.,.,.,.,.,.,.
CCOc1cc(C)c(Cl)cc1S(=O)(=O)N(CC)CC,15,3,3,63*,-5,1,4,10,11,3,4
Cn1ccsc1=NC(=O)c1ccc(OC(F)(F)F)cc1,-65,63*,-1,51*,61*,2,56*,58*,88*,62*,66*
O=C(N=Nc1c(O)[nH]c2ccccc12)c1cccs1,15,82*,7,67*,82*,3,52*,80*,93*,82*,20
CC(=NNC(=O)c1ccc(Cn2cc(Br)cn2)o1)c1cccc(NC(=O)C(C)C)c1,.,.,2,.,.,.,.,.,.,.,.
O=c1c2ccccc2cnn1CCOc1cccc(Br)c1,8,74*,5,60*,58*,4,55*,68*,86*,58*,6
Cc1ccc(NC(=O)c2ccccn2)c(Br)c1,10,82*,-1,72*,73*,1,66*,83*,79*,64*,34
CCC(=O)NNC(=O)c1c(O)c2ccccc2[nH]c1=O,-2,-18,.,-1,0,2,.,.,.,.,.
COc1ccccc1Nc1cc2cc(Br)ccc2c(=O)[nH]1,-179,98*,21*,97*,96*,-76,86*,97*,94*,86*,14
COc1ccc2cc(-c3cc(C(=O)O)c4ccccc4n3)ccc2c1,i,83*,-36,54*,63*,-2,73*,72*,88*,81*,40
Cn1cccc1C(=O)OCc1cc(Cl)cc2c1OCOC2,10,75*,4,45,51*,6,70*,72*,90*,47,65*
Cc1cc(C)cc(-c2nc(-c3ccncc3)no2)c1,5,74*,6,66*,61*,-1,31,27,21,50*,16
Cc1nc(NC(=O)c2cccs2)ccc1Br,-11,-14,-1,70*,81*,2,82*,82*,95*,80*,70*
O=C1/C(=C/c2ccc(O)cc2)SC(=S)N1CC1CCCO1 (centres undefined),28,44,7,8,8,46,.,.,.,.,.
CSc1ccccc1NC(=S)Nc1cc(C)cc(C)c1,15,-18,-1,-8,-9,2,.,.,.,.,.
CCOc1ccc(/C=N/NC(=O)c2ccc(Cn3cc(Br)cn3)o2)cc1,-48,55*,.,3,8,-1,22,17,57*,23,50
Cc1nc2ccc(NC(=O)c3sccc3C)cc2s1,16,85*,-2,60*,69*,-1,71*,71*,90*,81*,73*
COc1ccc(/C=N/OCC(=O)Nc2nc3ccccc3s2)cc1OC,21,87*,.,70*,75*,2,11,78*,94*,64*,51*
Oc1ccccc1C=Nn1c(COc2ccccc2)n[nH]c1=S,.,.,1,.,.,.,.,.,.,.,.
Nc1c(-c2ccccc2)cnn1-c1cccc(Cl)c1,6,90*,6,84*,94*,2,90*,90*,99*,87*,81*
CC(=NNC(=O)CNC(=O)COc1cccc(C)c1)c1ccc(Cl)cc1,.,.,4,.,.,.,.,.,.,.,.
COc1ccc(NC(=O)c2c(C)nn(-c3ccccc3)c2Cl)cc1,28,-5,5,-15,-12,2,.,.,.,.,.
Cn1cccc1C(=O)NCCc1ccc(Cl)cc1,-2,62*,2,44,55*,0,50,46,82*,72*,58*
Cc1ccc(NC(C)C(=O)NN=Cc2ccc([N+](=O)[O-])s2)cc1 (centres undefined),.,.,9,.,.,.,.,.,.,.,.
Nc1nc2ccccc2n1C(=O)c1ccc(F)cc1,6,93*,-5,78*,94*,0,60*,83*,97*,92*,38
SMILES,SENP8 block-1,SENP6 inh,UCH37 inh,SENP8 block-2,SENP7 block,SENP1 FRET inh,SENP8 confirm,SENP6 conf,SENP7 conf,Casp3 SENP sel,Luc interf
COc1ccc(-c2cc3ncnc(Cl)c3s2)cc1,-313,83*,.,84*,46,-69,-22,34,48,40,12
Clc1ccc(-c2csc(NN=Cc3cccnc3)n2)c(Cl)c1,.,.,-9,.,.,.,.,.,.,.,.
Cc1cccc(C=NNC(=O)NC23CC4CC(CC(C4)C2)C3)n1,.,.,1,.,.,.,.,.,.,.,.
COc1cc(/C=N/NC(=S)Nc2cccc(C(=O)O)c2)ccc1O,-136,15,.,-3,6,-2,.,.,.,.,.
Cc1ccc(Nc2nc(N=CN(C)C)n[nH]2)cc1C,.,.,3,.,.,.,.,.,.,.,.
O=C(CNC1CCCC1)Nc1ccc(S(=O)(=O)N2CCCCC2)cc1,5,-10,0,-9,-8,-2,.,.,.,.,.
CCOc1ccc(Cc2n[nH]c(=S)n2N)cc1,12,-33,1,-11,-15,0,.,.,.,.,.
CCN(CC)c1ccc(C(=O)OCC(=O)Nc2sccc2C#N)cc1,-10,69*,-4,21,6,-1,38,42,70*,21,37
COc1cc(C=NO)cc(Br)c1OS(=O)(=O)c1ccc(C)cc1,.,.,7,.,.,.,.,.,.,.,.
O=C(COC(=O)c1ccccc1[N+](=O)[O-])c1ccc(C2CCCCC2)cc1,12,90*,2,89*,98*,-2,12,77*,52*,79*,16
COC(=O)c1sc(NC(=S)NC(=O)c2ccccc2Cl)nc1C,13,62*,0,36,27,-1,-16,-20,-2,13,-1
O=S(=O)(N=C(c1ccc(F)cc1)N1CCCCC1)c1ccc(Cl)cc1,.,.,0,.,.,.,.,.,.,.,.
CCCCNc1ncnc2c1cnn2Cc1ccc(Cl)cc1,9,18,3,3,2,0,.,.,.,.,.

# Screens: PubChem, several laboratories
